Test results reported in ChEMBL document CHEMBL5058577, “EUbOPEN Chemogenomics Library 2 (Multiplex)” (2022).

Test system: Fibroblast
Experiment: Multiplex assay against human fibroblast
Assay type: toxicity, cell-based
How it was run: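 Values for tubulin, mitochondrial-mass and membrane-permeability phenotypes are per cents of cells with healthy nuclei. These cells were identified by CellPathfinder machine-learning gating of live cells that had been stained at seeding with Hoechst33342, BioTracker Green Microtubule Cytoskeleton Dye, MitoTracker Red and Annexin V Alexa Fluor 680 and imaged on a CQ1 microscope at 37°C and 5% CO2 after compound addition. The gating first set Hoechst high-intensity objects apart from normal cells, then split normal cells into healthy, pyknosed or fragmented nuclei, and pyknosed cells into mitotic or apoptotic.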

[1] = 12 h, 1 µM, compound concentration 1 uM, replicate 1
[2] = 12 h, 1 µM, compound concentration 1 uM, replicate 2
[3] = 12 h, 10 µM, compound concentration 10 uM, replicate 1
[4] = 12 h, 10 µM, compound concentration 10 uM, replicate 2
[5] = 24 h, 1 µM, compound concentration 1 uM, replicate 1
[6] = 24 h, 1 µM, compound concentration 1 uM, replicate 2
[7] = 24 h, 10 µM, compound concentration 10 uM, replicate 1
[8] = 24 h, 10 µM, compound concentration 10 uM, replicate 2
[9] = 48 h, 1 µM, compound concentration 1 uM, replicate 1
[10] = 48 h, 1 µM, compound concentration 1 uM, replicate 2
[11] = 48 h, 10 µM, compound concentration 10 uM, replicate 1
[12] = 48 h, 10 µM, compound concentration 10 uM, replicate 2

CCCCC1=NC2(CCCC2)C(=O)N1Cc1ccc(-c2ccccc2-c2nnn[nH]2)cc1 [IRBESARTAN]
Population Apoptotic (%) [1]: 40% | Population Fragmented Nuclei (%) [1]: 14% | Population Healthy Nuclei (%) [1]: 67% | Population Hoechst High Intensity Objects (%) [1]: 1% | Population Membrane Permeable-Phenotype (%) [1]: 0% | Population Mitochondria Different-Phenotype (%) [1]: 5% | Population Mitotic Cells (%) [1]: 59% | Population Normal (%) [1]: 98% | Population Pyknosed Nuclei (%) [1]: 17% | Population Tubulin-Different-Phenotype (%) [1]: 28% | Total Cell Count [1]: 159 | Population Apoptotic (%) [2]: 38% | Population Fragmented Nuclei (%) [2]: 24% | Population Healthy Nuclei (%) [2]: 55% | Population Hoechst High Intensity Objects (%) [2]: 3% | Population Membrane Permeable-Phenotype (%) [2]: 7% | Population Mitochondria Different-Phenotype (%) [2]: 2% | Population Mitotic Cells (%) [2]: 61% | Population Normal (%) [2]: 96% | Population Pyknosed Nuclei (%) [2]: 20% | Population Tubulin-Different-Phenotype (%) [2]: 43% | Total Cell Count [2]: 187 | Population Apoptotic (%) [3]: 60% | Population Fragmented Nuclei (%) [3]: 11% | Population Healthy Nuclei (%) [3]: 74% | Population Hoechst High Intensity Objects (%) [3]: 3% | Population Membrane Permeable-Phenotype (%) [3]: 3% | Population Mitochondria Different-Phenotype (%) [3]: 4% | Population Mitotic Cells (%) [3]: 40% | Population Normal (%) [3]: 96% | Population Pyknosed Nuclei (%) [3]: 13% | Population Tubulin-Different-Phenotype (%) [3]: 37% | Total Cell Count [3]: 151 | Population Apoptotic (%) [4]: 45% | Population Fragmented Nuclei (%) [4]: 32% | Population Healthy Nuclei (%) [4]: 48% | Population Hoechst High Intensity Objects (%) [4]: 7% | Population Membrane Permeable-Phenotype (%) [4]: 12% | Population Mitochondria Different-Phenotype (%) [4]: 3% | Population Mitotic Cells (%) [4]: 54% | Population Normal (%) [4]: 92% | Population Pyknosed Nuclei (%) [4]: 18% | Population Tubulin-Different-Phenotype (%) [4]: 53% | Total Cell Count [4]: 129 | Population Apoptotic (%) [5]: 47% | Population Fragmented Nuclei (%) [5]: 19% | Population Healthy Nuclei (%) [5]: 69% | Population Hoechst High Intensity Objects (%) [5]: 2% | Population Membrane Permeable-Phenotype (%) [5]: 1% | Population Mitochondria Different-Phenotype (%) [5]: 3% | Population Mitotic Cells (%) [5]: 52% | Population Normal (%) [5]: 97% | Population Pyknosed Nuclei (%) [5]: 10% | Population Tubulin-Different-Phenotype (%) [5]: 22% | Total Cell Count [5]: 170 | Population Apoptotic (%) [6]: 31% | Population Fragmented Nuclei (%) [6]: 25% | Population Healthy Nuclei (%) [6]: 57% | Population Hoechst High Intensity Objects (%) [6]: 3% | Population Mitochondria Different-Phenotype (%) [6]: 0% | Population Mitotic Cells (%) [6]: 68% | Population Normal (%) [6]: 96% | Population Pyknosed Nuclei (%) [6]: 16% | Population Tubulin-Different-Phenotype (%) [6]: 40% | Total Cell Count [6]: 183 | Population Apoptotic (%) [7]: 56% | Population Fragmented Nuclei (%) [7]: 9% | Population Healthy Nuclei (%) [7]: 74% | Population Hoechst High Intensity Objects (%) [7]: 1% | Population Membrane Permeable-Phenotype (%) [7]: 3% | Population Mitochondria Different-Phenotype (%) [7]: 7% | Population Mitotic Cells (%) [7]: 44% | Population Normal (%) [7]: 98% | Population Pyknosed Nuclei (%) [7]: 16% | Population Tubulin-Different-Phenotype (%) [7]: 37% | Total Cell Count [7]: 155 | Population Apoptotic (%) [8]: 45% | Population Fragmented Nuclei (%) [8]: 36% | Population Healthy Nuclei (%) [8]: 47% | Population Hoechst High Intensity Objects (%) [8]: 2% | Population Membrane Permeable-Phenotype (%) [8]: 8% | Population Mitochondria Different-Phenotype (%) [8]: 5% | Population Mitotic Cells (%) [8]: 55% | Population Normal (%) [8]: 97% | Population Tubulin-Different-Phenotype (%) [8]: 60% | Total Cell Count [8]: 125 | Population Apoptotic (%) [9]: 60% | Population Fragmented Nuclei (%) [9]: 21% | Population Healthy Nuclei (%) [9]: 69% | Population Hoechst High Intensity Objects (%) [9]: 3% | Population Membrane Permeable-Phenotype (%) [9]: 0% | Population Mitochondria Different-Phenotype (%) [9]: 4% | Population Mitotic Cells (%) [9]: 40% | Population Normal (%) [9]: 96% | Population Pyknosed Nuclei (%) [9]: 8% | Population Tubulin-Different-Phenotype (%) [9]: 31% | Total Cell Count [9]: 173 | Population Apoptotic (%) [10]: 55% | Population Fragmented Nuclei (%) [10]: 31% | Population Healthy Nuclei (%) [10]: 58% | Population Hoechst High Intensity Objects (%) [10]: 2% | Population Membrane Permeable-Phenotype (%) [10]: 2% | Population Mitochondria Different-Phenotype (%) [10]: 1% | Population Mitotic Cells (%) [10]: 44% | Population Normal (%) [10]: 97% | Population Pyknosed Nuclei (%) [10]: 10% | Population Tubulin-Different-Phenotype (%) [10]: 39% | Total Cell Count [10]: 178 | Population Apoptotic (%) [11]: 61% | Population Fragmented Nuclei (%) [11]: 14% | Population Healthy Nuclei (%) [11]: 66% | Population Hoechst High Intensity Objects (%) [11]: 2% | Population Membrane Permeable-Phenotype (%) [11]: 1% | Population Mitochondria Different-Phenotype (%) [11]: 5% | Population Mitotic Cells (%) [11]: 38% | Population Normal (%) [11]: 97% | Population Pyknosed Nuclei (%) [11]: 18% | Population Tubulin-Different-Phenotype (%) [11]: 38% | Total Cell Count [11]: 141 | Population Apoptotic (%) [12]: 37% | Population Fragmented Nuclei (%) [12]: 37% | Population Healthy Nuclei (%) [12]: 48% | Population Hoechst High Intensity Objects (%) [12]: 0% | Population Membrane Permeable-Phenotype (%) [12]: 3% | Population Mitochondria Different-Phenotype (%) [12]: 1% | Population Mitotic Cells (%) [12]: 62% | Population Normal (%) [12]: 99% | Population Pyknosed Nuclei (%) [12]: 13% | Population Tubulin-Different-Phenotype (%) [12]: 58% | Total Cell Count [12]: 117
